How the values were obtained:
Staphylococcus aureus = assay: Antibacterial activity against methicillin-resistant Staphylococcus aureus ATCC 43300 after 18 hrs by broth dilution assay; type: functional, organism-based; conditions: ATCC 43300, 18 h
Outline: (§1)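 Broth dilution; MRSA ATCC 43300 in trypticase soy medium, VRE ATCC 51299 in brain heart infusion medium. Cultures grown 14 h on rotary shaker at 38 °C, diluted to A600 0.04-0.06, then further 10-fold, dispensed to microtiter wells. Compounds tested in dilution series, ten replicates each; growth read as A600 after 18 h; IC50 reported.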

Enterococcus faecalis = assay: Antibacterial activity against vancomycin-resistant Enterococcus faecalis ATCC 51299 after 18 hrs by broth dilution assay; type: functional, organism-based; conditions: ATCC 51299, 18 h; outline: as §1
[1] = Cytotoxicity against human HCT 116 cells; type: functional, cell-based

CC1=CC(O)=C2C(=O)c3c(O)cccc3[C@@]34Oc5c(ccc6c5C(=O)c5c(O)cc(C)cc5C6=O)C23[C@@H]1[C@H](C)O4 (stereo partly specified)
IC50 (Staphylococcus aureus): 31 µM
IC50 (Enterococcus faecalis): 130 µM
IC50 [1]: 6.6 µM

Cc1cc(O)c2c(c1)C(=O)c1ccc3c(c1C2=O)O[C@@]12O[C@@H](C)[C@H]4C31C(=C(O)C[C@@]4(C)O)C(=O)c1c(O)cccc12 (stereo partly specified)
IC50 (Staphylococcus aureus): 0.15 µM
IC50 (Enterococcus faecalis): 2 µM
IC50 [1]: 3.3 µM

Cc1cc(O)c2c(c1)C(=O)c1ccc3c(c1C2=O)O[C@@]12O[C@@H](C)[C@@]4(O)C31C(=C(O)C[C@@]4(C)O)C(=O)c1c(O)cccc12 (stereo partly specified)
IC50 (Staphylococcus aureus): 0.36 µM
IC50 (Enterococcus faecalis): 12 µM
IC50 [1]: 5.6 µM

CN(C)[C@@H]1C(O)=C(C(N)=O)C(=O)[C@@]2(O)C(O)=C3C(=O)c4c(O)cccc4[C@@](C)(O)[C@H]3C[C@@H]12 [TETRACYCLINE]
IC50 (Staphylococcus aureus): 0.2 µg/mL
IC50 (Enterococcus faecalis): 0.7 µg/mL

Source: ChEMBL document CHEMBL1142606, “Antibiotic bisanthraquinones produced by a streptomycete isolated from a cyanobacterium associated with Ecteinascidia turbinata” (J Nat Prod, 2006)
